Measured values taken from ChEMBL document CHEMBL1125789, “Synthesis and selective class III antiarrhythmic activity of novel N-heteroaralkyl-substituted 1-(aryloxy)-2-propanolamine and related propylamine derivatives” (J Med Chem, 1991).

Assays:
[1] = tested on: Canis familiaris; assay: Mean arterial pressure by the compound in open chest anesthetized dog, after iv administration at a dose of 0.50 mg/kg.; assay type: functional, Canis lupus familiaris, Artery; conditions: dose 0.5 mg/kg
In short: (§1)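 Hemodynamics (heart rate, mean arterial pressure) recorded in pentobarbital-anesthetized (30 mg/kg iv, 5 mg/kg per h maintenance) open-chest mongrel dogs during the refractoriness study at BCL 300 ms. Readings were taken before and after iv or intraduodenal compound and expressed as change from control.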

[2] = tested on: Canis familiaris; assay: Atrial conduction time by the compound in open chest anesthetized dog, after iv administration at a dose of 0.05 mg/kg.; assay type: functional, Canis lupus familiaris, Cardiac atrium
In short: (§2)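 Mongrel dogs anesthetized with sodium pentobarbital (30 mg/kg iv, then 5 mg/kg per h), chest opened, paced at BCL 300 ms. Atrial conduction time was taken as the interval between electrograms recorded at the proximal and distal sites of the atrial recording electrode array, before and after iv or intraduodenal dosing. Values are changes from control.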

[3] = tested on: Canis familiaris; assay: Mean arterial pressure by the compound in open chest anesthetized dog, after iv administration at a dose of 0.05 mg/kg.; assay type: functional, Canis lupus familiaris, Artery; in short: as §1
[4] = tested on: Canis familiaris; assay: Atrial effective refractory period by the compound in open chest anesthetized dog, after iv administration at a dose of 0.25 mg/kg.; assay type: functional, Canis lupus familiaris, Cardiac atrium
In short: (§3)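 Open-chest mongrel dogs under sodium pentobarbital anesthesia (30 mg/kg iv plus 5 mg/kg per h), paced at basic cycle length 300 ms. Atrial effective refractory period was determined by electrical stimulation before and after iv or intraduodenal compound and reported as change from control.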

[5] = species on record: Canis familiaris; assay: repolarization to reach -60mV, in canine Purkinje Fibers at a concentration of 0.03 uM at 1000 ms (simulating normal heart rate); assay type: functional, Canis lupus familiaris, Purkinje fiber
In short: (§4)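 Purkinje fiber bundles were stimulated with square-wave current pulses of 2.0 ms at twice threshold and equilibrated for at least 1 h, or until action potential parameters were steady. Each concentration was superfused for 45-60 min to reach steady state. Action potentials were recorded at four to six sites per fiber, under control and after drug.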

[6] = tested on: Canis familiaris; assay: Atrial conduction time by the compound in open chest anesthetized dog, after iv administration at a dose of 0.25 mg/kg.; assay type: functional, Canis lupus familiaris, Cardiac atrium; in short: as §2
[7] = species on record: Canis familiaris; assay: repolarization to reach -60mV, in canine Purkinje Fibers at a concentration of 0.10 uM at 1000 ms (simulating normal heart rate); assay type: functional, Canis lupus familiaris, Purkinje fiber; in short: as §4
[8] = tested on: Canis familiaris; assay: Atrial effective refractory period by the compound in open chest anesthetized dog, after iv administration at a dose of 0.05 mg/kg.; assay type: functional, Canis lupus familiaris, Cardiac atrium; in short: as §3
[9] = tested on: Canis familiaris; assay: Heart beat by the compound in open chest anesthetized dog, after iv administration at a dose of 0.05 mg/kg.; assay type: functional, Canis lupus familiaris; in short: as §1
[10] = tested on: Canis familiaris; assay: Atrial effective refractory period by the compound in open chest anesthetized dog, after iv administration at a dose of 0.50 mg/kg.; assay type: functional, Canis lupus familiaris, Cardiac atrium; conditions: dose 0.5 mg/kg; in short: as §3
[11] = tested on: Canis familiaris; assay: Heart beat by the compound in open chest anesthetized dog, after iv administration at a dose of 0.25 mg/kg.; assay type: functional, Canis lupus familiaris; in short: as §1
[12] = species on record: Canis familiaris; assay: Repolarization to reach -60mV, in canine Purkinje Fibers at a concentration of 0.10 uM at 300 ms (simulating tachycardia); assay type: functional, Canis lupus familiaris, Purkinje fiber
In short: (§5)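 Isolated canine Purkinje fiber bundles were driven by square-wave pulses 2.0 ms long at 2× threshold and equilibrated ≥1 h to steady state. Each concentration was superfused 45–60 min before recording, and action potentials were sampled at 4–6 sites per fiber in control and after drug, giving Vmax and APD to −60 mV.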

[13] = tested on: Canis familiaris; assay: Ventricular conduction time by the compound in open chest anesthetized dog, after iv administration at a dose of 0.05 mg/kg.; assay type: functional, Canis lupus familiaris, Heart
In short: (§6)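 Mongrel dogs were anesthetized with sodium pentobarbital (30 mg/kg iv, then 5 mg/kg per h), the chest opened, and the heart paced at BCL 300 ms. Compound was given iv or intraduodenally. Ventricular conduction time was taken as the interval between electrograms at the proximal and distal sites of the recording electrode array. 2-5 dogs per dose.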

[14] = tested on: Canis familiaris; assay: Ventricular effective refractory period by the compound in open chest anesthetized dog, after iv administration at a dose of 0.25 mg/kg.; assay type: functional, Canis lupus familiaris, Heart
[15] = species on record: Canis familiaris; assay: repolarization to reach -60mV, in canine Purkinje Fibers at a concentration of 0.01 uM at 1000 ms (simulating normal heart rate); assay type: functional, Canis lupus familiaris, Purkinje fiber; in short: as §4
[16] = tested on: Canis familiaris; assay: Ventricular effective refractory period by the compound in open chest anesthetized dog, after iv administration at a dose of 0.05 mg/kg.; assay type: functional, Canis lupus familiaris, Heart
[17] = tested on: Canis familiaris; assay: Mean arterial pressure by the compound in open chest anesthetized dog, after iv administration at a dose of 0.25 mg/kg.; assay type: functional, Canis lupus familiaris, Artery; in short: as §1
[18] = tested on: Canis familiaris; assay: Heart beat by the compound in open chest anesthetized dog, after iv administration at a dose of 0.50 mg/kg.; assay type: functional, Canis lupus familiaris; conditions: dose 0.5 mg/kg; in short: as §1
[19] = species on record: Canis familiaris; assay: Repolarization to reach -60mV, in canine Purkinje Fibers at a concentration of 0.01 uM at 300 ms (simulating tachycardia); assay type: functional, Canis lupus familiaris, Purkinje fiber; in short: as §5
[20] = tested on: Canis familiaris; assay: Ventricular conduction time by the compound in open chest anesthetized dog, after iv administration at a dose of 0.50 mg/kg.; assay type: functional, Canis lupus familiaris, Heart; conditions: dose 0.5 mg/kg; in short: as §6
[21] = tested on: Canis familiaris; assay: Ventricular conduction time by the compound in open chest anesthetized dog, after iv administration at a dose of 0.25 mg/kg.; assay type: functional, Canis lupus familiaris, Heart; in short: as §6
[22] = tested on: Canis familiaris; assay: Atrial conduction time by the compound in open chest anesthetized dog, after iv administration at a dose of 0.50 mg/kg.; assay type: functional, Canis lupus familiaris, Cardiac atrium; conditions: dose 0.5 mg/kg; in short: as §2
[23] = tested on: Canis familiaris; assay: Ventricular effective refractory period by the compound in open chest anesthetized dog, after iv administration at a dose of 0.50 mg/kg.; assay type: functional, Canis lupus familiaris, Heart; conditions: dose 0.5 mg/kg
[24] = species on record: Canis familiaris; assay: Maximum rate of rise of the upstroke of transmembrane potential, in canine Purkinje Fibers at a concentration of 0.10 uM at 1000 ms (simulating normal heart rate); assay type: functional; conditions: Canis lupus familiaris, Purkinje fiber; in short: as §5
[25] = species on record: Canis familiaris; assay: Maximum rate of rise of the upstroke of transmembrane potential, in canine Purkinje Fibers at a concentration of 0.03 uM at 1000 ms (simulating normal heart rate); assay type: functional; conditions: Canis lupus familiaris, Purkinje fiber; in short: as §5
[26] = species on record: Canis familiaris; assay: Maximum rate of rise of the upstroke of transmembrane potential, in canine Purkinje Fibers at a concentration of 0.03 uM at 300 ms (simulating tachycardia); assay type: functional; conditions: Canis lupus familiaris, Purkinje fiber; in short: as §5
[27] = species on record: Canis familiaris; assay: Repolarization to reach -60mV, in canine Purkinje Fibers at a concentration of 0.03 uM at 300 ms (simulating tachycardia); assay type: functional, Canis lupus familiaris, Purkinje fiber; in short: as §5
[28] = species on record: Canis familiaris; assay: Maximum rate of rise of the upstroke of transmembrane potential, in canine Purkinje Fibers at a concentration of 0.01 uM at 1000 ms (simulating normal heart rate); assay type: functional; conditions: Canis lupus familiaris, Purkinje fiber; in short: as §5
[29] = species on record: Canis familiaris; assay: Maximum rate of rise of the upstroke of transmembrane potential, in canine Purkinje Fibers at a concentration of 0.10 uM at 300 ms (simulating tachycardia); assay type: functional; conditions: Canis lupus familiaris, Purkinje fiber; in short: as §5
[30] = species on record: Canis familiaris; assay: Maximum rate of rise of the upstroke of transmembrane potential, in canine Purkinje Fibers at a concentration of 0.01 uM at 300 ms (simulating tachycardia); assay type: functional; conditions: Canis lupus familiaris, Purkinje fiber; in short: as §5

| Compound | MBP [1] | ACT [2] | MBP [3] | AERP [4] | APD [5] [%] | ACT [6] | APD [7] [%] | AERP [8] | HR [9] | AERP [10] | HR [11] | APD [12] [%] | VCT [13] | VERP [14] | APD [15] [%] | VERP [16] | MBP [17] | HR [18] | APD [19] [%] | VCT [21] | other results |
| --- | --- | --- | --- | --- | --- | --- | --- | --- | --- | --- | --- | --- | --- | --- | --- | --- | --- | --- | --- | --- | --- |
| Cc1cccc(CCN2CCC(C(=O)c3ccc(NS(C)(=O)=O)cc3)CC2)n1 | -15 | 1 | 2 | 38 | 53 | 1 | 54 | 28 | -10 | 44 | -25 | 24 | -3 | 23 | 27 | 18 | -11 | -29 | 11 | -2 | VCT [20]: -3; ACT [22]: 1; VERP [23]: 24 |
| CN(CCCOc1ccc(NS(C)(=O)=O)cc1)Cc1ccc2cc(NS(C)(=O)=O)ccc2n1 | – | -5 | 4 | 70 | 56 | -4 | 73 | 53 | -16 | – | -26 | 22 | -1 | 36 | 36 | 26 | 4 | – | 15 | -3 | Vmax [24]: -12; Vmax [25]: -8; Vmax [26]: -9; APD [27]: 17%; Vmax [28]: -1; Vmax [29]: -14; Vmax [30]: -1 |
| CN(CCOc1ccc(NS(C)(=O)=O)cc1)CCc1ccc(NS(C)(=O)=O)cc1 [DOFETILIDE] | -2 | -4 | 1 | 60 | 67 | -6 | 85 | 46 | -14 | 65 | -21 | 29 | -4 | 25 | 37 | 23 | 1 | -24 | 22 | -5 | Vmax [24]: 5; Vmax [25]: 2; Vmax [26]: 7; Vmax [28]: 4; Vmax [29]: 5; Vmax [30]: 4; VCT [20]: -4; ACT [22]: -9; VERP [23]: 27 |
